Test results: article PMC6649664 (Cell host & microbe, 2019)

What was measured:
Format in all cases: cell-based
[1] = tested on: LAD2 human mast cells; assay: Mast cell degranulation assay; settings: 30 min at 37°C
Procedure, shortened: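 LAD2 cells were washed and resuspended at 0.5 × 10^6 cells/mL in 0.4% BSA-HEPES buffer, then exposed to compound for 30 min at 37°C in 5% CO2. β-Hexosaminidase was measured in supernatants and in 0.1% Triton X-100 lysates by p-nitrophenyl N-acetyl-β-D-glucosamide hydrolysis in 0.1 M sodium citrate (pH 4.5) for 90 min at 37°C. Release is expressed as percent of total content.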

[2] = target: T1, MRGPRX2 (Homo sapiens, UniProt Q96LB1); assay: Calcium imaging / FLIPR EC50 determination in HEK293 cells expressing MRGPRX2; settings: HEK293 cells stably expressing MRGPRX2 and Gα15
T1 sequence (Q96LB1 1-330): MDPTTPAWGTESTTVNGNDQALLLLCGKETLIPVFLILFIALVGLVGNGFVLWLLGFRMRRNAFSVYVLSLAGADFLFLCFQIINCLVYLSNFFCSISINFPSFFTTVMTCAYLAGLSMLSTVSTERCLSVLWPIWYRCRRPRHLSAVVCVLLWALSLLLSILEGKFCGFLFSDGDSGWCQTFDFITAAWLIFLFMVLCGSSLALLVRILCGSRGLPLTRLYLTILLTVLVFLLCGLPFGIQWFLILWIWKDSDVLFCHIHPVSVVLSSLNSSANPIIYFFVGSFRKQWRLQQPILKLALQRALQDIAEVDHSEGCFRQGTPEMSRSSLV
Procedure, shortened: (§1)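 HEK293 cells stably co-expressing Gα15 with the receptor were seeded at 4 × 10^4 cells/well and cultured overnight. After dye loading for 60 min at 37°C and 15 min recovery at RT, fluorescence was recorded on a Flexstation for 120 s. Compound, dissolved in HBSS+HEPES, was added as a 3X solution at 30 s. Response was taken as maximum minus minimum signal, averaged from duplicate wells. EC50 was fitted per trial after normalising to that trial's peak response.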

[3] = target: T2, Mrgprb2 (Mus musculus, UniProt Q3KNA1); assay: Calcium imaging / FLIPR EC50 determination in HEK293 cells expressing Mrgprb2; settings: HEK293 cells stably expressing Mrgprb2 and Gα15
T2 sequence (Q3KNA1 1-338): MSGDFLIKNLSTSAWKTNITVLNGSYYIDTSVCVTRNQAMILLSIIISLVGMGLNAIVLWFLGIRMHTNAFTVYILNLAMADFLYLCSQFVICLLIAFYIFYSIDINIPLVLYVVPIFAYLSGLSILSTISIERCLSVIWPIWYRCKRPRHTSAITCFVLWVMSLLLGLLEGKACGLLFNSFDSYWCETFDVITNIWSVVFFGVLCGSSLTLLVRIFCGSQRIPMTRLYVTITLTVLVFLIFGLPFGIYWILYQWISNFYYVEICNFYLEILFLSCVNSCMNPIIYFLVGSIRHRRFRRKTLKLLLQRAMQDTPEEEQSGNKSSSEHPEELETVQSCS
Procedure, shortened: as §1

autoinducer-2 [AI-2]
β-hexosaminidase release [1]: did not activate | activation of MRGPRX2-HEK cells (Ca2+ mobilization) [2]: did not activate | activation of Mrgprb2-HEK cells (Ca2+ mobilization) [3]: did not activate

competence stimulating peptide [CSP]
activation of MRGPRX2-HEK cells (Ca2+ mobilization) [2]: activated | activation of Mrgprb2-HEK cells (Ca2+ mobilization) [3]: activated
